# Assay results taken from ChEMBL document CHEMBL1141407, “Synthesis and evaluation of 1,2,3-triazole containing analogues of the immunostimulant alpha-GalCer” (2007).
# The source made the active and inactive calls. The calls are words filed in the database; no cut-off is given here.
# Columns and labels:
# [1] = tested on: Splenocyte; assay: Stimulation of IL4 secretion from C57BL/6 mouse splenocytes at 125 ng/mL after 72 hrs relative to alphaGalCer; assay type: functional
# How it was run: (§1)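 Splenocytes from naive C57BL/6 mice were cultured with glycolipid at various concentrations for 72 h. IFN-γ and IL-4 in the supernatant were measured by ELISA and expressed as relative activities. Data are means ± SD of duplicates, representative of two experiments; significance by Student's t test.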
# [2] = tested on: Splenocyte; assay: Stimulation of IFN-gamma secretion from C57BL/6 mouse splenocytes at 125 ng/mL after 72 hrs; assay type: functional; how it was run: as §1
# [3] = tested on: Splenocyte; assay: Stimulation of IFN-gamma secretion from C57BL/6 mouse splenocytes at 32 ng/mL after 72 hrs; assay type: functional; how it was run: as §1
# [4] = tested on: Mus musculus; assay: Elevation of IL4 in C57B/6 mouse at 1 ug, iv after 2 hrs; assay type: functional, organism-based
# How it was run: (§2)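 Naive C57BL/6 mice given glycolipid at 1 µg/mouse by intravenous injection; serum IFN-γ and IL-4 measured by ELISA at several time points after dosing. Data are means ± SD of three mice, representative of two separate experiments.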
# [5] = tested on: Mus musculus; assay: Elevation of IFN-gamma in C57B/6 mouse at 1 ug, iv after 12 hrs; assay type: functional, organism-based; how it was run: as §2
# [6] = tested on: Splenocyte; assay: Stimulation of IL4 secretion from C57BL/6 mouse splenocytes at 32 ng/mL after 72 hrs; assay type: functional; how it was run: as §1
# [7] = tested on: Splenocyte; assay: Stimulation of IL4 secretion from C57BL/6 mouse splenocytes at 125 ng/mL after 72 hrs; assay type: functional; how it was run: as §1
# [8] = tested on: Mus musculus; assay: Elevation of IL4 in C57B/6 mouse at 1 ug, iv; assay type: functional, organism-based; how it was run: as §2
# [9] = tested on: Mus musculus; assay: Elevation of IFN-gamma in C57B/6 mouse at 1 ug, iv; assay type: functional, organism-based; how it was run: as §2
# [10] = tested on: Splenocyte; assay: Stimulation of IFN-gamma secretion from C57BL/6 mouse splenocytes at 32 ng/mL after 72 hrs relative to alphaGalCer; assay type: functional; how it was run: as §1
# [11] = tested on: DN32.D3; assay: Stimulation of IL2 production in DN32.D3 cells at 32 ng/mL after 16 hrs; assay type: functional, cell-based; details: Mus musculus
# How it was run: (§3)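 Rat basophilic leukemia cells transfected with mouse CD1d were pulsed with glycolipid at various concentrations for 4 h, then washed three times with PBS. They were co-cultured with DN32.D3 NKT hybridoma cells (Vα14+) for 16 h, and IL-2 in the supernatant was measured by ELISA. Data are means ± SD of duplicates, representative of two experiments.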
# [12] = tested on: Splenocyte; assay: Stimulation of IL4 secretion from C57BL/6 mouse splenocytes at 32 ng/mL after 72 hrs relative to alphaGalCer; assay type: functional; how it was run: as §1
# [13] = tested on: Splenocyte; assay: Stimulation of IFN-gamma secretion from C57BL/6 mouse splenocytes at 125 ng/mL after 72 hrs relative to alphaGalCer; assay type: functional; how it was run: as §1
# [14] = tested on: DN32.D3; assay: Stimulation of IL2 production in DN32.D3 cells at 500 ng/mL after 16 hrs; assay type: functional, cell-based; details: Mus musculus; how it was run: as §3
# [15] = tested on: DN32.D3; assay: Stimulation of IL2 production in DN32.D3 cells after 16 hrs; assay type: functional, cell-based; details: Mus musculus; how it was run: as §3
compound,measurement,setting,value
CCCCCCCCCCCCCCCCCCCCCCCc1cn([C@@H](CO[C@H]2O[C@H](CO)[C@H](O)[C@H](O)[C@H]2O)[C@H](O)[C@H](O)CCCCCCCCCCCCCC)nn1,Activity,[1],Active
CCCCCCCCCCCCCCCCCCCCCCCCCC(=O)N[C@@H](CO[C@H]1O[C@H](CO)[C@H](O)[C@H](O)[C@H]1O)[C@H](O)[C@H](O)CCCCCCCCCCCCCC [RGI-7000],Activity,[2],12.8 ng/mL
same,Activity,[3],15.6 ng/mL
same,Activity,[4],Active
same,Activity,[5],Active
same,Activity,[6],1.12 ng/mL
same,Activity,[7],0.9 ng/mL
CCCCCCCCCCCCCC[C@@H](O)[C@@H](O)[C@H](CO[C@H]1O[C@H](CO)[C@H](O)[C@H](O)[C@H]1O)n1cc(CCCCCCC)nn1,Activity,[8],inactive
same,Activity,[9],inactive
same,Activity,[1],Active
CCCCCCCCCCCCCCCCCCCCCCCCc1cn([C@@H](CO[C@H]2O[C@H](CO)[C@H](O)[C@H](O)[C@H]2O)[C@H](O)[C@H](O)CCCCCCCCCCCCCC)nn1,Activity,[1],1.09 ng/mL
same,Activity,[10],4.63 ng/mL
same,Activity,[11],Active
same,Activity,[12],1.51 ng/mL
same,Activity,[13],11.5 ng/mL
CCCCCCCCCCCCCC[C@@H](O)[C@@H](O)[C@H](CO[C@H]1O[C@H](CO)[C@H](O)[C@H](O)[C@H]1O)n1cc(CCCCCC)nn1,Activity,[8],inactive
same,Activity,[9],inactive
same,Activity,[14],inactive
CCCCCCCCCCCCCCCCc1cn([C@@H](CO[C@H]2O[C@H](CO)[C@H](O)[C@H](O)[C@H]2O)[C@H](O)[C@H](O)CCCCCCCCCCCCCC)nn1,Activity,[8],inactive
same,Activity,[9],inactive
same,Activity,[15],inactive
